Assay results reported in ChEMBL document CHEMBL4052823, “Extra Sugar on Vancomycin: New Analogues for Combating Multidrug-Resistant Staphylococcus aureus and Vancomycin-Resistant Enterococci” (J Med Chem, 2018).
Converted amounts (≈) assume the structure as drawn.

Key:
Staphylococcus aureus [1] = assay: Antibacterial activity against vancomycin/methicillin-susceptible Staphylococcus aureus Newman […] after 24 hrs by broth microdilution method; type: functional
Method in brief: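 Broth microdilution in cation-adjusted Mueller-Hinton II broth. […] Each well received ~10^5 CFU of exponential-phase bacteria and was incubated at 37 °C for 24 h. MIC was taken as the lowest concentration giving complete growth inhibition, interpreted per CLSI.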

Staphylococcus aureus [2] = assay: Antibacterial activity against healthcare-associated methicillin-resistant/vancomycin-intermediate Staphylococcus aureus Mu50 after 24 hrs by broth microdilution method; type: functional; details: Mu50, 24 h
Method in brief: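 Broth microdilution in cation-adjusted Mueller-Hinton II broth. DMSO stocks were diluted in broth and twofold serially from 128 to 0.0625 μg/mL or lower. Each well was inoculated with ~10^5 CFU of exponential-phase bacteria and incubated at 37 °C for 24 h. MIC was the lowest concentration giving complete growth inhibition, read per CLSI. Growth controls contained broth plus DMSO.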

Row | SMILES | MIC90 (Staphylococcus aureus [1]) [µg/mL] | MIC90 (Staphylococcus aureus [2]) [µg/mL]
1 | CCc1ccc(CN[C@@]2(C)C[C@H](O[C@H]3[C@H](Oc4c5cc6cc4Oc4ccc(cc4Cl)[C@@H](O)[C@@H](NC(=O)[C@@H](CC(C)C)NC)C(=O)N[C@@H](CC(N)=O)C(=O)N[C@H]6C(=O)N[C@H]4C(=O)N[C@H](C(=O)N[C@H](C(=O)O)c6cc(O)c(CNCCO)c(O)c6-c6cc4ccc6O)[C@H](O)c4ccc(c(Cl)c4)O5)O[C@H](CO)[C@@H](O)[C@@H]3O)O[C@@H](C)[C@H]2O)cc1 | 2 (≈ 1.22 µM) | 4 (≈ 2.44 µM)
2 | CCCCCOc1ccc(CN[C@@]2(C)C[C@H](O[C@H]3[C@H](Oc4c5cc6cc4Oc4ccc(cc4Cl)[C@@H](O)[C@@H](NC(=O)[C@@H](CC(C)C)NC)C(=O)N[C@@H](CC(N)=O)C(=O)N[C@H]6C(=O)N[C@H]4C(=O)N[C@H](C(=O)N[C@H](C(=O)O)c6cc(O)c(CNCCCNC(=O)[C@H](O)[C@@H](O)[C@H](O)[C@H](O)CO)c(O)c6-c6cc4ccc6O)[C@H](O)c4ccc(c(Cl)c4)O5)O[C@H](CO)[C@@H](O)[C@@H]3O)O[C@@H](C)[C@H]2O)cc1 | 1 (≈ 0.529 µM) | 2 (≈ 1.06 µM)
3 | CCCCCCCCCCN[C@@]1(C)C[C@H](O[C@H]2[C@H](Oc3c4cc5cc3Oc3ccc(cc3Cl)[C@@H](O)[C@@H](NC(=O)[C@@H](CC(C)C)NC)C(=O)N[C@@H](CC(N)=O)C(=O)N[C@H]5C(=O)N[C@H]3C(=O)N[C@H](C(=O)N[C@H](C(=O)O)c5cc(O)c(CNCCCNC(=O)[C@H](O)[C@@H](O)[C@H](O)[C@H](O)CO)c(O)c5-c5cc3ccc5O)[C@H](O)c3ccc(c(Cl)c3)O4)O[C@H](CO)[C@@H](O)[C@@H]2O)O[C@@H](C)[C@H]1O | 0.12 (≈ 0.0647 µM) | 0.5 (≈ 0.27 µM)
4 | CCc1ccc(CN[C@@]2(C)C[C@H](O[C@H]3[C@H](Oc4c5cc6cc4Oc4ccc(cc4Cl)[C@@H](O)[C@@H](NC(=O)[C@@H](CC(C)C)NC)C(=O)N[C@@H](CC(N)=O)C(=O)N[C@H]6C(=O)N[C@H]4C(=O)N[C@H](C(=O)N[C@H](C(=O)O)c6cc(O)c(CNCCCNC(=O)[C@H](O)[C@@H](O)[C@H](O)[C@H](O)CO)c(O)c6-c6cc4ccc6O)[C@H](O)c4ccc(c(Cl)c4)O5)O[C@H](CO)[C@@H](O)[C@@H]3O)O[C@@H](C)[C@H]2O)cc1 | 4 (≈ 2.18 µM) | 8 (≈ 4.37 µM)
5 | C#Cc1ccc(CN[C@@]2(C)C[C@H](O[C@H]3[C@H](Oc4c5cc6cc4Oc4ccc(cc4Cl)[C@@H](O)[C@@H](NC(=O)[C@@H](CC(C)C)NC)C(=O)N[C@@H](CC(N)=O)C(=O)N[C@H]6C(=O)N[C@H]4C(=O)N[C@H](C(=O)N[C@H](C(=O)O)c6cc(O)c(CN[C@H]7C(O)O[C@H](CO)[C@H](O)[C@@H]7O)c(O)c6-c6cc4ccc6O)[C@H](O)c4ccc(c(Cl)c4)O5)O[C@H](CO)[C@@H](O)[C@@H]3O)O[C@@H](C)[C@H]2O)cc1 (some centres undefined) | 2 (≈ 1.14 µM) | 8 (≈ 4.56 µM)
6 | CN[C@H](CC(C)C)C(=O)N[C@H]1C(=O)N[C@@H](CC(N)=O)C(=O)N[C@H]2C(=O)N[C@H]3C(=O)N[C@H](C(=O)N[C@H](C(=O)O)c4cc(O)c(CNCCO)c(O)c4-c4cc3ccc4O)[C@H](O)c3ccc(c(Cl)c3)Oc3cc2cc(c3O[C@@H]2O[C@H](CO)[C@@H](O)[C@H](O)[C@H]2O[C@H]2C[C@](C)(NCc3ccc(-c4ccncc4)cc3)[C@H](O)[C@H](C)O2)Oc2ccc(cc2Cl)[C@H]1O | 0.5 (≈ 0.296 µM) | 2 (≈ 1.18 µM)
7 | CCCCCCCCCCNCCN[C@@]1(C)C[C@H](O[C@H]2[C@H](Oc3c4cc5cc3Oc3ccc(cc3Cl)[C@@H](O)[C@@H](NC(=O)[C@@H](CC(C)C)NC)C(=O)N[C@@H](CC(N)=O)C(=O)N[C@H]5C(=O)N[C@H]3C(=O)N[C@H](C(=O)N[C@H](C(=O)O)c5cc(O)c(CNCCO[C@@H]6O[C@H](CO)[C@@H](O)[C@H](O)[C@H]6NC(C)=O)c(O)c5-c5cc3ccc5O)[C@H](O)c3ccc(c(Cl)c3)O4)O[C@H](CO)[C@@H](O)[C@@H]2O)O[C@@H](C)[C@H]1O | 1 (≈ 0.524 µM) | 4 (≈ 2.1 µM)
8 | CCCCCCCCCCC(=O)N[C@@]1(C)C[C@H](O[C@H]2[C@H](Oc3c4cc5cc3Oc3ccc(cc3Cl)[C@@H](O)[C@@H](NC(=O)[C@@H](CC(C)C)NC)C(=O)N[C@@H](CC(N)=O)C(=O)N[C@H]5C(=O)N[C@H]3C(=O)N[C@H](C(=O)N[C@H](C(=O)O)c5cc(O)c(CNCCCNC(=O)[C@H](O)[C@@H](O)[C@H](O)[C@H](O)CO)c(O)c5-c5cc3ccc5O)[C@H](O)c3ccc(c(Cl)c3)O4)O[C@H](CO)[C@@H](O)[C@@H]2O)O[C@@H](C)[C@H]1O | 16 (≈ 8.5 µM) | 32 (≈ 17 µM)
9 | CN[C@H](CC(C)C)C(=O)N[C@H]1C(=O)N[C@@H](CC(N)=O)C(=O)N[C@H]2C(=O)N[C@H]3C(=O)N[C@H](C(=O)N[C@H](C(=O)O)c4cc(O)c(CNCCCNC(=O)[C@H](O)[C@@H](O)[C@H](O)[C@H](O)CO)c(O)c4-c4cc3ccc4O)[C@H](O)c3ccc(c(Cl)c3)Oc3cc2cc(c3O[C@@H]2O[C@H](CO)[C@@H](O)[C@H](O)[C@H]2O[C@H]2C[C@](C)(NCc3ccc(C#C[Si](C)(C)C)cc3)[C@H](O)[C@H](C)O2)Oc2ccc(cc2Cl)[C@H]1O | 1 (≈ 0.526 µM) | 2 (≈ 1.05 µM)
10 | CCCCCCCCCN[C@@]1(C)C[C@H](O[C@H]2[C@H](Oc3c4cc5cc3Oc3ccc(cc3Cl)[C@@H](O)[C@@H](NC(=O)[C@@H](CC(C)C)NC)C(=O)N[C@@H](CC(N)=O)C(=O)N[C@H]5C(=O)N[C@H]3C(=O)N[C@H](C(=O)N[C@H](C(=O)O)c5cc(O)c(CNCCO)c(O)c5-c5cc3ccc5O)[C@H](O)c3ccc(c(Cl)c3)O4)O[C@H](CO)[C@@H](O)[C@@H]2O)O[C@@H](C)[C@H]1O | 0.12 (≈ 0.0728 µM) | 0.5 (≈ 0.303 µM)
11 | CCCCCCCCCN[C@@]1(C)C[C@H](O[C@H]2[C@H](Oc3c4cc5cc3Oc3ccc(cc3Cl)[C@@H](O)[C@@H](NC(=O)[C@@H](CC(C)C)NC)C(=O)N[C@@H](CC(N)=O)C(=O)N[C@H]5C(=O)N[C@H]3C(=O)N[C@H](C(=O)N[C@H](C(=O)O)c5cc(O)c(CNCCCNC(=O)[C@H](O)[C@@H](O)[C@H](O)[C@H](O)CO)c(O)c5-c5cc3ccc5O)[C@H](O)c3ccc(c(Cl)c3)O4)O[C@H](CO)[C@@H](O)[C@@H]2O)O[C@@H](C)[C@H]1O | 0.5 (≈ 0.272 µM) | 2 (≈ 1.09 µM)
12 | CCCCCCCCCCNCCN[C@@]1(C)C[C@H](O[C@H]2[C@H](Oc3c4cc5cc3Oc3ccc(cc3Cl)[C@@H](O)[C@@H](NC(=O)[C@@H](CC(C)C)NC)C(=O)N[C@@H](CC(N)=O)C(=O)N[C@H]5C(=O)N[C@H]3C(=O)N[C@H](C(=O)N[C@H](C(=O)O)c5cc(O)c(CNCCCNC(=O)[C@H](O)[C@@H](O)[C@H](O[C@@H]6O[C@H](CO)[C@H](O)[C@H](O)[C@H]6O)[C@H](O)CO)c(O)c5-c5cc3ccc5O)[C@H](O)c3ccc(c(Cl)c3)O4)O[C@H](CO)[C@@H](O)[C@@H]2O)O[C@@H](C)[C@H]1O | 0.25 (≈ 0.121 µM) | 1 (≈ 0.486 µM)
13 | CCCCCCCCCCNCCN[C@@]1(C)C[C@H](O[C@H]2[C@H](Oc3c4cc5cc3Oc3ccc(cc3Cl)[C@@H](O)[C@@H](NC(=O)[C@@H](CC(C)C)NC)C(=O)N[C@@H](CC(N)=O)C(=O)N[C@H]5C(=O)N[C@H]3C(=O)N[C@H](C(=O)N[C@H](C(=O)O)c5cc(O)c(CNCCO[C@@H]6O[C@H](CO)[C@@H](O)[C@H](O)[C@H]6O)c(O)c5-c5cc3ccc5O)[C@H](O)c3ccc(c(Cl)c3)O4)O[C@H](CO)[C@@H](O)[C@@H]2O)O[C@@H](C)[C@H]1O | 4 (≈ 2.14 µM) | 16 (≈ 8.57 µM)
14 | CN[C@H](CC(C)C)C(=O)N[C@H]1C(=O)N[C@@H](CC(N)=O)C(=O)N[C@H]2C(=O)N[C@H]3C(=O)N[C@H](C(=O)N[C@H](C(=O)O)c4cc(O)c(CNCCCNC(=O)[C@H](O)[C@@H](O)[C@H](O)[C@H](O)CO)c(O)c4-c4cc3ccc4O)[C@H](O)c3ccc(c(Cl)c3)Oc3cc2cc(c3O[C@@H]2O[C@H](CO)[C@@H](O)[C@H](O)[C@H]2O[C@H]2C[C@](C)(NCc3ccc4ccccc4c3)[C@H](O)[C@H](C)O2)Oc2ccc(cc2Cl)[C@H]1O | 1 (≈ 0.539 µM) | 4 (≈ 2.16 µM)
15 | CN[C@H](CC(C)C)C(=O)N[C@H]1C(=O)N[C@@H](CC(N)=O)C(=O)N[C@H]2C(=O)N[C@H]3C(=O)N[C@H](C(=O)N[C@H](C(=O)O)c4cc(O)c(CNCCCNC(=O)[C@H](O)[C@@H](O)[C@H](O)[C@H](O)CO)c(O)c4-c4cc3ccc4O)[C@H](O)c3ccc(c(Cl)c3)Oc3cc2cc(c3O[C@@H]2O[C@H](CO)[C@@H](O)[C@H](O)[C@H]2O[C@H]2C[C@](C)(NCc3ccc(OCc4cccc(-c5ccccc5)c4C)c(Cl)c3)[C@H](O)[C@H](C)O2)Oc2ccc(cc2Cl)[C@H]1O | 0.5 (≈ 0.246 µM) | 1 (≈ 0.492 µM)
16 | CN[C@H](CC(C)C)C(=O)N[C@H]1C(=O)N[C@@H](CC(N)=O)C(=O)N[C@H]2C(=O)N[C@H]3C(=O)N[C@H](C(=O)N[C@H](C(=O)O)c4cc(O)c(CNCCCNC(=O)[C@H](O)[C@@H](O)[C@H](O)[C@H](O)CO)c(O)c4-c4cc3ccc4O)[C@H](O)c3ccc(c(Cl)c3)Oc3cc2cc(c3O[C@@H]2O[C@H](CO)[C@@H](O)[C@H](O)[C@H]2O[C@H]2C[C@](C)(NCc3ccc(-c4ccncc4)cc3)[C@H](O)[C@H](C)O2)Oc2ccc(cc2Cl)[C@H]1O | 1 (≈ 0.532 µM) | 4 (≈ 2.13 µM)
17 | CCCCCCCCCCNCCN[C@@]1(C)C[C@H](O[C@H]2[C@H](Oc3c4cc5cc3Oc3ccc(cc3Cl)[C@@H](O)[C@@H](NC(=O)[C@@H](CC(C)C)NC)C(=O)N[C@@H](CC(N)=O)C(=O)N[C@H]5C(=O)N[C@H]3C(=O)N[C@H](C(=O)N[C@H](C(=O)O)c5cc(O)c(CNCCO[C@H]6O[C@H](CO)[C@@H](O)[C@H](O)[C@@H]6O)c(O)c5-c5cc3ccc5O)[C@H](O)c3ccc(c(Cl)c3)O4)O[C@H](CO)[C@@H](O)[C@@H]2O)O[C@@H](C)[C@H]1O | 1 (≈ 0.535 µM) | 2 (≈ 1.07 µM)
